Measurements: paper PMC12219203 (Nature Communications, 2025)

How the values were obtained:
RAW-Dual cells = test: TNF-α secretion by RAW-Dual WT cells, with or without TLR inhibitors; assay type: cell-based, mouse; conditions: inhibitor 10 μM, 1 h pre-incubation, then GM 2 mM, 24 h; ELISA
In short: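 RAW-Dual cells were seeded at 100,000 cells/well and pre-incubated 1 h with 10 μM TLR2 (CU_CPT22), TLR4 (TAK-242) or TLR7/9 (AT791) inhibitor. They were then stimulated with 2 mM test compound for 24 h. Supernatants were cleared at 16,000 × g and TNF-α was measured by sandwich ELISA.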

Incubation with 10% FBS = assay type: in vitro ADME, bovine; conditions: 37 C, 16 h, LC-MS
NOD2 = test: HEK-Blue NOD2 SEAP reporter assay; assay type: cell-based, human; conditions: MDP, M-AE 200 nM; GM, M 20 μM; 18 h
In short: (§1)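 HEK-Blue hNod1 or hNod2 cells were seeded at 50,000 cells/well in DMEM/10% FBS without selection antibiotics and stimulated at once for 18 h (n = 3). Supernatant was mixed 1:4 with Quanti-Blue and incubated 6 h at 37 °C, and absorbance was read at 620 nm. Values were blanked against water-treated wells, and the respective parental Null cell readouts were subtracted.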

NOD1 = NOD1 (Homo sapiens, UniProt Q9Y239); test: HEK-Blue NOD1 SEAP reporter assay; assay type: cell-based; conditions: GM, M 20 μM; 18 h
In short: as §1

RAW264.7 cells = test: Cytokine expression in RAW264.7 macrophages; assay type: cell-based, mouse; conditions: GM 1-4 mM, M 4 mM, 24 h
In short: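 RAW264.7 cells were kept in high-glucose IMDM with HEPES, 5% heat-inactivated FBS and penicillin/streptomycin at 37 °C, 5% CO2. They were exposed to test compounds for 24 h (n = 4). Total RNA was extracted with a column kit, and TNF-α and IL-6 transcripts were quantified by RT-qPCR using the 2-ΔΔCt method, normalised to β-act.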

[1] = test system: WT bone-marrow-derived macrophages (BMDMs); test: Cytokine gene expression in WT BMDMs; assay type: cell-based, mouse; conditions: GM 2-8 mM, M 8 mM
In short: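 Marrow was flushed from the femur and tibia of female SPF C57BL/6J mice and red cells were lysed (NH4Cl/KHCO3). Cells at 200,000 cells/mL were differentiated for 6 days in IMDM with 20 ng/mL GM-CSF or 10% L929 supernatant, then switched to serum-free IMDM. Test compounds were added for 24 h (n = 3). Cytokine transcripts were measured by RT-qPCR (2-ΔΔCt, normalised to β-act).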

Tlr4-/- BMDMs = test: Cytokine secretion by Tlr4-/- BMDMs; assay type: cell-based, mouse; conditions: ELISA, 24 h; GM 4 mM, MDP 0.4 mM, LPS 100 ng/mL, CpG 100 nM
In short: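 Murine BMDMs were differentiated 6 days in complete medium with 20 ng/mL GM-CSF or 10% L929 supernatant, then switched to serum-free IMDM and stimulated 24 h. Mouse TNF-α and IL-6 in culture supernatants were quantified by sandwich ELISA. Samples were prediluted in 1% BSA in PBS, pH 7.4, where needed.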

NOD1, sequence (Q9Y239 whole entry): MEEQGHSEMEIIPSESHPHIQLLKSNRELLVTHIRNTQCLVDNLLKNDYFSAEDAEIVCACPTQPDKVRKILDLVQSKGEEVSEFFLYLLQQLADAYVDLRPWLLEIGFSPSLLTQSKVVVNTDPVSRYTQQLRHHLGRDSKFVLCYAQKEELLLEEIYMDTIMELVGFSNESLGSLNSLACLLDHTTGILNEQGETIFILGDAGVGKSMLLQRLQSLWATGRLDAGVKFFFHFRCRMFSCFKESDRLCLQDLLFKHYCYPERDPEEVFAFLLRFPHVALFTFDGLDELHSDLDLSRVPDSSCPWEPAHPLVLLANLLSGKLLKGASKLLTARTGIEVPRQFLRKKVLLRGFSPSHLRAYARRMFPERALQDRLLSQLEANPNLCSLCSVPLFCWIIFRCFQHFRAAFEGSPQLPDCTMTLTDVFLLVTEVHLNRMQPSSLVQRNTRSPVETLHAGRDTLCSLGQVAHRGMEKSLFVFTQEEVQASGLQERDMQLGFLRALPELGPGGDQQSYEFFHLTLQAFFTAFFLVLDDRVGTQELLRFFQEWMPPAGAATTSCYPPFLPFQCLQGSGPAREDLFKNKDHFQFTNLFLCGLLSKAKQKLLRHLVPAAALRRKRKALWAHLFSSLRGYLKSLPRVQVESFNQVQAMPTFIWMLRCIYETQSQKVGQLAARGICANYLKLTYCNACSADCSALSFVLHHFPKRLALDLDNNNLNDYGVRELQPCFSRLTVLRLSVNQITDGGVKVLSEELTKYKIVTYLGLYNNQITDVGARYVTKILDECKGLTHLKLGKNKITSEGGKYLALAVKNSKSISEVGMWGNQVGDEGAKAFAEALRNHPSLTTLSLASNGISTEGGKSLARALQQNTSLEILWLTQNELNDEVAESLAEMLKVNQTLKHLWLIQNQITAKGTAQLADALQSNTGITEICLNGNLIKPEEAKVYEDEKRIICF

Question: For `CCOC(=O)C1=CCCC[C@H]1S(=O)(=O)Nc1ccc(F)cc1Cl` [TAK-242], which “Effect of TLR inhibitor on GM-triggered TNF-α production” value (RAW-Dual cells) is on record?
Answer: The value was “suppressed GM-triggered TNF-α production”.

Question: For M-AEKAA, which “Degradation on incubation with 10% FBS” value (Incubation with 10% FBS) is on record?
Answer: The value was “reliably yields the expected degradation products: M and AEKAA”.

Question: What does the source list for `CC(=O)N[C@H]1C(O)O[C@H](CO)[C@@H](O)[C@@H]1O[C@H](C)C(=O)O` (some centres unmarked) [M, N-acetylmuramic acid, reference compound]?
Answer: NOD2 activation in HEK-Blue reporter cells (in words) (NOD2): unable to activate NOD1/2; NOD1 activation in HEK-Blue reporter cells (in words) (NOD1): unable to activate NOD1/2; Immuno-stimulatory activity (TNF-α, IL-6) in RAW264.7 (in words) (RAW264.7 cells): less potent; Immuno-stimulatory activity (TNF-α, IL-6) in BMDMs (in words) [1]: less potent

Question: With `CC(=O)N[C@H]1C(O)O[C@H](CO)[C@@H](O)[C@@H]1O[C@H](C)C(=O)N[C@@H](C)C(=O)N[C@H](CCC(=O)O)C(N)=O` (stereo partly drawn) [MDP, N-acetylmuramyl-L-Ala-D-isoGln, reference compound] as the compound, how does the “TNF-α and IL-6 production in Tlr4-/- BMDMs (in words)” value (Tlr4-/- BMDMs) read?
Answer: The value was “still trigger comparable proinflammatory cytokine production”.

Question: With `CC(=O)N[C@H]1C(O)O[C@H](CO)[C@@H](O)[C@@H]1O[C@H](C)C(=O)N[C@@H](C)C(=O)N[C@H](CCC(=O)O)C(=O)O` (some centres unmarked) [M-AE] as the compound, how does the “NOD2 activation in HEK-Blue reporter cells (in words)” value (NOD2) read?
Answer: Its value is “potent NOD2 activation similar to the model ligand MDP”.
